Reference: ChEMBL document CHEMBL4020757, “Lathyrol and epoxylathyrol derivatives: Modulation of Cdr1p and Mdr1p drug-efflux transporters of Candida albicans in Saccharomyces cerevisiae model” (Bioorg Med Chem, 2017)
In brackets after ≈: the same amount, converted by molar mass.

What was measured:
Saccharomyces cerevisiae [1] = assay: Potentiation of fluconazole-induced antifungal activity against Saccharomyces cerevisiae AD1-8u(-) by checkerboard method; type: functional
Procedure, shortened: (§1)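 Checkerboard per CLSI in AD1-8u⁻ control, AD-CDR1 or AD-MDR1 cells (10⁴ cells) grown 48 h at 30 °C. Fluconazole 4-209 μM crossed with compound 0.25-400 μM. Growth read by optical density. FIC of each agent is its MIC in combination divided by its MIC alone. FICI is the sum of the fluconazole and compound FICs, with values below 0.5 taken as synergy.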

Candida albicans [2] = assay: Inhibition of Candida albicans CDR1 expressed in Saccharomyces cerevisiae AD assessed as potentiation of fluconazole-induced antifungal activity against Saccharomyces cerevisiae AD by checkerboard method; procedure, shortened: as §1
Candida albicans [3] = assay: Inhibition of Candida albicans CDR1 expressed in Saccharomyces cerevisiae AD assessed as ratio of compound MIC80 in combinantion with fluconazole to compound alone MIC80 for Saccharomyces cerevisiae AD by checkerboard method
Procedure, shortened: (§2)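 Checkerboard per CLSI with 10⁴ cells of AD-CDR1, AD-MDR1 or AD1-8u⁻, grown 48 h at 30 °C. Fluconazole 4-209 μM crossed with compound 0.25-400 μM, growth read by optical density. Compound FIC is the compound MIC in combination with fluconazole divided by its MIC alone.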

Saccharomyces cerevisiae [4] = assay: Antifungal activity against Saccharomyces cerevisiae AD over-expressing Candida albicans CDR1 after 48 hrs; type: functional
Procedure, shortened: (§3)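 Yeast (10⁴ cells) grown in YEPD at 30 °C for 48 h with inhibitors at 0.25-400 μM (DMSO stocks); growth read by optical density, inhibitor-free growth set as 100%. MIC80 = concentration giving 80% growth inhibition. RI = MIC80 in AD-CDR1 or AD-MDR1 divided by MIC80 in control AD1-8u⁻. Means ± SD, duplicate samples, at least three independent experiments.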

Candida albicans [5] = assay: Inhibition of Candida albicans CDR1 expressed in Saccharomyces cerevisiae AD assessed as reduction in nile red dye efflux at 70 uM after 30 mins by flow cytometry relative to control
Procedure, shortened: (§4)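 AD-CDR1 or AD-MDR1 cells grown in YEPD at 30 °C with shaking from OD600 0.1 to 0.25, then resuspended as a 5% suspension in 1:2 YEPD:water. Nile Red (final 7 μM) added with or without compound at 70 μM, 30 min at 30 °C. Cells washed twice and 10,000 cells analysed by flow cytometry. Efflux rate expressed relative to untreated control cells. Means ± SD, three independent experiments.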

Saccharomyces cerevisiae [6] = assay: Antifungal activity against Saccharomyces cerevisiae AD1-8u(-) after 48 hrs; type: functional
Procedure, shortened: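 S. cerevisiae AD1-8u⁻ control strain revived from glycerol stock on YEPD plates and grown in YEPD at 30 °C. 10⁴ cells exposed to compound at 0.25-400 μM for 48 h at 30 °C. Growth read as optical density, with no-inhibitor growth as 100%. MIC80 is the concentration giving 80% growth inhibition. Means ± SD of duplicates from at least three independent experiments.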

Saccharomyces cerevisiae [7] = assay: Resistance index, ratio of MIC80 for Saccharomyces cerevisiae AD over-expressing Candida albicans MDR1 to MIC80 for Saccharomyces cerevisiae AD1-8u(-); type: functional; procedure, shortened: as §3
[8] = Lipophilicity, log P of the compound; type: physicochemical; conditions: octanol/water
Saccharomyces cerevisiae [9] = assay: Resistance index, ratio of MIC80 for Saccharomyces cerevisiae AD over-expressing Candida albicans CDR1 to MIC80 for Saccharomyces cerevisiae AD1-8u(-); type: functional; procedure, shortened: as §3
Candida albicans [10] = assay: Inhibition of Candida albicans MDR1 expressed in Saccharomyces cerevisiae AD assessed as ratio of compound MIC80 in combinantion with fluconazole to compound alone MIC80 for Saccharomyces cerevisiae AD by checkerboard method; procedure, shortened: as §2
Saccharomyces cerevisiae [11] = assay: Synergistic antifungal activity against Saccharomyces cerevisiae AD1-8u(-) assessed as ratio of compound MIC80 in combinantion with fluconazole to compound alone MIC80 by checkerboard method; type: functional; procedure, shortened: as §2
Candida albicans [12] = assay: Inhibition of Candida albicans MDR1 expressed in Saccharomyces cerevisiae AD assessed as reduction in nile red dye efflux at 70 uM after 30 mins by flow cytometry relative to control; procedure, shortened: as §4
Saccharomyces cerevisiae [13] = assay: Antifungal activity against Saccharomyces cerevisiae AD over-expressing Candida albicans MDR1 after 48 hrs; type: functional; procedure, shortened: as §3
Candida albicans [14] = assay: Inhibition of Candida albicans MDR1 expressed in Saccharomyces cerevisiae AD assessed as potentiation of fluconazole-induced antifungal activity against Saccharomyces cerevisiae AD by checkerboard method; procedure, shortened: as §1

Row | Compound | fractional inhibitory concentration index (FICI) (Saccharomyces cerevisiae [1]) | fractional inhibitory concentration index (FICI) (Candida albicans [2]) | Ratio (Candida albicans [3]) | MIC80 (Saccharomyces cerevisiae [4]) | inhibition (Candida albicans [5]) | MIC80 (Saccharomyces cerevisiae [6]) | Ratio (Saccharomyces cerevisiae [7]) | logP [8] | Ratio (Saccharomyces cerevisiae [9]) | Ratio (Candida albicans [10]) | Ratio (Saccharomyces cerevisiae [11]) | inhibition (Candida albicans [12]) | MIC80 (Saccharomyces cerevisiae [13]) | fractional inhibitory concentration index (FICI) (Candida albicans [14])
1 | COc1ccc(C(=O)O[C@@H]2[C@@H]3[C@@H](OC(=O)c4ccc(OC)cc4)[C@]4(CC[C@H]5[C@@H](/C=C(\C)C(=O)[C@@]3(O)C[C@@H]2C)C5(C)C)CO4)cc1 | 2 | 1.4 | 1 | 776 µM (≈ 480 µg/mL) | 10% | 809 µM (≈ 501 µg/mL) | 1.06 | 4.51 | 0.95 | 1 | 1 | 80% | 861 µM (≈ 533 µg/mL) | 1.3
2 | C=C1CC[C@H]2[C@@H](/C=C(\C)C(=O)[C@@]3(O)C[C@H](C)[C@H](O)[C@@H]3[C@H]1OC(=O)c1cccc(Br)c1)C2(C)C | 2 | 1.4 | 1 | 901 µM (≈ 466 µg/mL) | 85% | 968 µM (≈ 501 µg/mL) | 0.91 | 3.11 | 0.93 | 1 | 1 | 30% | 884 µM (≈ 457 µg/mL) | 1.3
3 | C=C1CC[C@H]2[C@@H](/C=C(\C)C(=O)[C@@]3(OC(C)=O)C[C@H](C)[C@H](OC(C)=O)[C@@H]3[C@H]1OC(C)=O)C2(C)C | 2 | 1.4 | 1 | 2100 µM (≈ 967 µg/mL) | 25% | 543 µM (≈ 250 µg/mL) | 4 | 3.35 | 4 | 1 | 1 | 35% | 2100 µM (≈ 967 µg/mL) | 1.3
4 | C/C1=C\[C@@H]2[C@H](CC[C@]3(CO3)[C@H](O)[C@H]3[C@@H](O)[C@@H](C)C[C@]3(O)C1=O)C2(C)C | 2 | 1.4 | 1 | 2800 µM (≈ 981 µg/mL) | 30% | 714 µM (≈ 250 µg/mL) | 4 | 1.91 | 4 | 1 | 1 | 85% | 2800 µM (≈ 981 µg/mL) | 1.3
5 | CCCC(=O)O[C@@H]1[C@@H]2[C@@H](OC(=O)CCC)[C@]3(CC[C@H]4[C@@H](/C=C(\C)C(=O)[C@@]2(OC(=O)CCC)C[C@@H]1C)C4(C)C)CO3 | 2 | 1.4 | 1 | 762 µM (≈ 427 µg/mL) | 35% | 892 µM (≈ 500 µg/mL) | 0.89 | 4.3 | 0.85 | 1 | 1 | 85% | 801 µM (≈ 449 µg/mL) | 1.3
6 | CC(=O)O[C@@H]1[C@@H]2[C@@H](OC(C)=O)[C@]3(CC[C@H]4[C@@H](/C=C(\C)C(=O)[C@@]2(OC(C)=O)C[C@@H]1C)C4(C)C)CO3 | 2 | 1.4 | 1 | 519 µM (≈ 247 µg/mL) | 20% | 525 µM (≈ 250 µg/mL) | 0.99 | 2.7 | 0.98 | 1 | 1 | 75% | 529 µM (≈ 252 µg/mL) | 1.3
7 | C/C1=C\[C@@H]2[C@H](CC[C@]3(CO3)[C@H](OC(=O)Cc3ccccc3)[C@H]3[C@@H](OC(=O)Cc4ccccc4)[C@@H](C)C[C@]3(O)C1=O)C2(C)C | 2 | 1.4 | 1 | 756 µM (≈ 444 µg/mL) | 10% | 853 µM (≈ 500 µg/mL) | 0.92 | 4.91 | 0.88 | 1 | 1 | 15% | 788 µM (≈ 462 µg/mL) | 1.3
8 | C/C1=C\[C@@H]2[C@H](CC[C@]3(CO3)[C@H](OC(=O)c3ccccc3)[C@H]3[C@@H](OC(=O)c4ccccc4)[C@@H](C)C[C@]3(O)C1=O)C2(C)C | 2 | 1.4 | 1 | 803 µM (≈ 449 µg/mL) | 25% | 896 µM (≈ 501 µg/mL) | 0.98 | 4.6 | 0.89 | 1 | 1 | 80% | 880 µM (≈ 492 µg/mL) | 1.3
9 | CCCC(=O)O[C@@H]1[C@@H]2[C@@H](OC(C)=O)[C@]3(CC[C@H]4[C@@H](/C=C(\C)C(=O)[C@@]2(OC(C)=O)C[C@@H]1C)C4(C)C)CO3 | 2 | 1.4 | 1 | 1000 µM (≈ 505 µg/mL) | 10% | 992 µM (≈ 501 µg/mL) | 0.9 | 2.5 | – | 1 | 1 | 25% | 901 µM (≈ 455 µg/mL) | 1.3
